The record followed here is ChEMBL document CHEMBL2424622, “Development of amino-pyrimidine inhibitors of c-Jun N-terminal kinase (JNK): kinase profiling guided optimization of a 1,2,3-benzotriazole lead” (Bioorg Med Chem Lett, 2013).

Test [1] deals with Dual specificity protein kinase CLK1 (Homo sapiens) (UniProt P49759). In words: Competitive binding affinity to CLK1 (unknown origin) at 10 uM in presence of ATP relative to control.
Test [2] concerns the target T1, Serine/threonine-protein kinase 36 (Homo sapiens) (UniProt Q9NRP7).
T1 sequence (whole entry): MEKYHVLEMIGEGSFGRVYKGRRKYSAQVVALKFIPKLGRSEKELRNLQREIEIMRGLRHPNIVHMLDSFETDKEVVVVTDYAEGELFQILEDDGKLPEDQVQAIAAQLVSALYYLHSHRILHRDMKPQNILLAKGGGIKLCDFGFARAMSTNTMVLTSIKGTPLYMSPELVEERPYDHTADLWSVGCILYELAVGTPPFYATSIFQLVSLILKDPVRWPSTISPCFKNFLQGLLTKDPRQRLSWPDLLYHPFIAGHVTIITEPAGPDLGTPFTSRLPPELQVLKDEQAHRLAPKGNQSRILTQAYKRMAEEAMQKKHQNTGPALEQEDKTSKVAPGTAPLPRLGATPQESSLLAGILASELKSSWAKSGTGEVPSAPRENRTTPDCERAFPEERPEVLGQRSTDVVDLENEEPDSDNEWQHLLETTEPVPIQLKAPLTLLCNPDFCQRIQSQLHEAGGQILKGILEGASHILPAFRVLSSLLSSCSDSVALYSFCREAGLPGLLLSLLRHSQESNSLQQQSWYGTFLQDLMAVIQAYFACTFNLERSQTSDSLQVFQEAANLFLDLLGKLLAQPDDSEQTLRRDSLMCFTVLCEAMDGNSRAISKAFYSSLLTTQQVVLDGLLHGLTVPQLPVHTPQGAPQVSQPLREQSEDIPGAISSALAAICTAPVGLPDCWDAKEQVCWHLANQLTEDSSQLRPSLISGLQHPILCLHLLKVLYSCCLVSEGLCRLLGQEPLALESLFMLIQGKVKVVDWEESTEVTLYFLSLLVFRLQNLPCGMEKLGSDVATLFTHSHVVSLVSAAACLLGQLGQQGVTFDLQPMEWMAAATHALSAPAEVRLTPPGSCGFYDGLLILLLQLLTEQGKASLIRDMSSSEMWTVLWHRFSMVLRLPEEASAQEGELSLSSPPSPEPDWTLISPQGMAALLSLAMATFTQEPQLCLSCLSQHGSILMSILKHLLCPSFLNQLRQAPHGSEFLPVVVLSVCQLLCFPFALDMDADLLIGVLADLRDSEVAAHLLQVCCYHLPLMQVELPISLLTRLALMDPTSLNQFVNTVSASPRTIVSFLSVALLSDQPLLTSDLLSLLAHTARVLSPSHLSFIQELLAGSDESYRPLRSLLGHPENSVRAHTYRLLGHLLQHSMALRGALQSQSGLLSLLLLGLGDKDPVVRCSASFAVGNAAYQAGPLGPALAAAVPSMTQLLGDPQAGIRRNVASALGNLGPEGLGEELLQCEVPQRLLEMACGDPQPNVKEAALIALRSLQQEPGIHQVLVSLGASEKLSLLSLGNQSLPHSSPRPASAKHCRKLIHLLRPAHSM
In words: Competitive binding affinity to STK36 (unknown origin) at 10 uM in presence of ATP relative to control. The essentials: (§1)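 In vitro ATP-site competition binding assay across a diverse panel of 128 kinases, with each compound tested at a single concentration. Kinase binding is expressed relative to control.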

Test [3] has as its target Serine/threonine-protein kinase pim-2 (Homo sapiens) (UniProt Q9P1W9). In words: Competitive binding affinity to PIM2 (unknown origin) at 10 uM in presence of ATP relative to control. The essentials: as §1
Test [4] addresses Tyrosine-protein kinase Lyn (Homo sapiens) (UniProt P07948). In words: Competitive binding affinity to LYN (unknown origin) at 10 uM in presence of ATP relative to control. Summed up: (§2)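 In vitro ATP-site competition binding assay, part of profiling against a diverse panel of 128 kinases. Each compound was tested at a single concentration of 10 µM. Kinome selectivity was summarized as S15 selectivity scores.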

The target of test [5] is T2, Cyclin-G-associated kinase (Homo sapiens) (UniProt O14976).
T2 sequence (whole entry): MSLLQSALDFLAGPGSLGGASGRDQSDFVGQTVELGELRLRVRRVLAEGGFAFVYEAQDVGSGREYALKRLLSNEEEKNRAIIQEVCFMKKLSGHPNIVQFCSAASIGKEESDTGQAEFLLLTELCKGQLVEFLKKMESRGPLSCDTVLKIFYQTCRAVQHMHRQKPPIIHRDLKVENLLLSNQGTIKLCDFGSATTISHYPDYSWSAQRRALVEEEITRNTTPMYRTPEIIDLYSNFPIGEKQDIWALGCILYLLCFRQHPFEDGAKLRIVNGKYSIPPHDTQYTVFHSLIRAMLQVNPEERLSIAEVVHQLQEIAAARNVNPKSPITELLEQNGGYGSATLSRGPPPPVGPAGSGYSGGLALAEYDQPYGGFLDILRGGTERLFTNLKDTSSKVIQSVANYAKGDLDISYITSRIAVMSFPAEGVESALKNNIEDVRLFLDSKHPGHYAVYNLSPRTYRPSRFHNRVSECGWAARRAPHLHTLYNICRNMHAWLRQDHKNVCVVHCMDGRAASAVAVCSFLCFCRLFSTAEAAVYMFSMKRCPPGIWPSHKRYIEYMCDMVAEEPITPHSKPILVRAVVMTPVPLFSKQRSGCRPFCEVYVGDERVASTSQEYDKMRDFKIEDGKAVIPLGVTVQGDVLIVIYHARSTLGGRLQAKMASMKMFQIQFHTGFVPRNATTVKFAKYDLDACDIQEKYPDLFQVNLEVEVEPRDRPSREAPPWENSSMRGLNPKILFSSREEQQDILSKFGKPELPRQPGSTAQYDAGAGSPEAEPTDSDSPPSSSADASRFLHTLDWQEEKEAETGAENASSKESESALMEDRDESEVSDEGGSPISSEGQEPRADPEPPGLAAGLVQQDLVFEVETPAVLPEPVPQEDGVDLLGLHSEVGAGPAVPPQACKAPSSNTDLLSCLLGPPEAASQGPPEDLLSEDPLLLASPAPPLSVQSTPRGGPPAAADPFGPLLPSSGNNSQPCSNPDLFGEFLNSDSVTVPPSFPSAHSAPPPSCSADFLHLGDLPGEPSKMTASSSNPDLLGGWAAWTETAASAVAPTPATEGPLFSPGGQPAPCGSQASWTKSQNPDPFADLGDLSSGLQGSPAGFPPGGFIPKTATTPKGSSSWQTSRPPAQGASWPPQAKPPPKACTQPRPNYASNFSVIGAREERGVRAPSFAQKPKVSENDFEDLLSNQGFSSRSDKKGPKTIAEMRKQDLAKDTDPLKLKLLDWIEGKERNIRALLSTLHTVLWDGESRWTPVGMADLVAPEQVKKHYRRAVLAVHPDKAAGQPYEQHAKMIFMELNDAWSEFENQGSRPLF
In words: Competitive binding affinity to GAK (unknown origin) at 10 uM in presence of ATP relative to control. Summed up: as §2

Sequence of Dual specificity protein kinase CLK1 (Homo sapiens) (P49759 whole entry, looked up): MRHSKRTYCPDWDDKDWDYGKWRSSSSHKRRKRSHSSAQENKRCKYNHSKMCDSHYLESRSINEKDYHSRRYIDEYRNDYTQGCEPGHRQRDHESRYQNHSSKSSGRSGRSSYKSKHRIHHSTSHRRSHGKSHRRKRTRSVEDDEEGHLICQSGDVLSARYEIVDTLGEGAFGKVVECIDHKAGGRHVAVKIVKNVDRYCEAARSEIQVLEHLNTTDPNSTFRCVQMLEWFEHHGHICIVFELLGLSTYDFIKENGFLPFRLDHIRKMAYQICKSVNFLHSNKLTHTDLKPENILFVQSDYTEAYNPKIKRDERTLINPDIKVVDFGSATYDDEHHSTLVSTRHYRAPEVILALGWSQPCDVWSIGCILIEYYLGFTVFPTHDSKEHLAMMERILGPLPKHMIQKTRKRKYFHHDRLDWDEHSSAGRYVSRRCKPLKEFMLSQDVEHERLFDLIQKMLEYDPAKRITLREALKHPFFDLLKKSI
Sequence of Tyrosine-protein kinase Lyn (Homo sapiens) (P07948 2-512 limits assumed): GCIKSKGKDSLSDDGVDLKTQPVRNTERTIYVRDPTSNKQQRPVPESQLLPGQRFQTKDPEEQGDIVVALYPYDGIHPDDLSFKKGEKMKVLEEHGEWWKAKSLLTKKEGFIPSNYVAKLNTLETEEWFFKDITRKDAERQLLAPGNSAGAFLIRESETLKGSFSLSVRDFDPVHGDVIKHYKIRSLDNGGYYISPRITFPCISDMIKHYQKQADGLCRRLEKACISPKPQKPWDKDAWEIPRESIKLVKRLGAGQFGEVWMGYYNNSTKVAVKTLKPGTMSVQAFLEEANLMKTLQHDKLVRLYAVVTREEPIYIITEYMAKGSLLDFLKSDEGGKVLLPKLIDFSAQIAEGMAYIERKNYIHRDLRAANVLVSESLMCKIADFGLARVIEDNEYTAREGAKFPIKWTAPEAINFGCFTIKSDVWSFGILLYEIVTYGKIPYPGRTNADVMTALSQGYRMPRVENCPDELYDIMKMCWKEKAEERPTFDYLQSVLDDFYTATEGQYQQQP
Sequence of Serine/threonine-protein kinase pim-2 (Homo sapiens) (Q9P1W9 whole entry, looked up): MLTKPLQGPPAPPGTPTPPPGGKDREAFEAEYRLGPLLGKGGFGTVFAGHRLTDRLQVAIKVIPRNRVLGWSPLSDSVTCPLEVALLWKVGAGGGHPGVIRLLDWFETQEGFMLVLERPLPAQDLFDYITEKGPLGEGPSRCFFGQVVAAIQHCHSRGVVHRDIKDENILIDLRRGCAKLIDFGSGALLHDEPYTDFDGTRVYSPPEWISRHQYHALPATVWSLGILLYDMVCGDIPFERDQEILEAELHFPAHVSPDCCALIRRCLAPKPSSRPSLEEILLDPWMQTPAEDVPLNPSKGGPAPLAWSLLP

For the molecule `O[C@H]1CC[C@H](Nc2nccc(-n3ccc4ccccc43)n2)CC1`, the inhibition (commonly the share of the control response that was lost under treatment) was 91% in test [1]; 84% in test [2]; 86% in test [3]; below 50% in test [4]; 91% in test [5].

As for `O[C@H]1CC[C@H](Nc2nccc(-n3nnc4ccccc43)n2)CC1`, the inhibition in test [1] is 95%; in test [2] it was 96%; in test [3], 98%; in test [4], below 50%; in test [5], 100%.

On to `O=C([C@H]1CC[C@H](Nc2nccc(-n3nnc4ccccc43)n2)CC1)N1CCOCC1`, for which the inhibition in test [1] was 87%; in test [2], 95%; in test [3], 78%; in test [4], below 50%; in test [5], 100%.

Regarding `O[C@H]1CC[C@H](Nc2nccc(-n3ncc4ccccc43)n2)CC1`, the inhibition in test [1] is 93%; in test [2] it was 97%; in test [3], 99%; in test [4], below 50%; in test [5] it was 100%.

For `O[C@H]1CC[C@H](Nc2nccc(-c3n[nH]c4ccccc34)n2)CC1`, the inhibition is 100% in test [1]; 99% in test [2]; 100% in test [3]; below 50% in test [4]; 100% in test [5].

Take `N[C@H]1CC[C@H](Nc2nccc(-n3nnc4ccccc43)n2)CC1`: the inhibition was 100% in test [1]; 100% in test [2]; 99% in test [3]; below 50% in test [4]; 91% in test [5].
